Data as given in ChEMBL document CHEMBL4732044, “Discovery of a promising agent IQZ23 for the treatment of obesity and related metabolic disorders” (Eur J Med Chem, 2020).
Converted amounts (≈) assume the structure as drawn. The source made the active and inactive calls. The rule behind the calls is not given here.

Legend:
3T3-L1 [1] = assay: Lipid lowering activity in mouse 3T3-L1 cells assessed as reduction in adipogenic cocktail-induced triglyceride levels incubated for 6 days by GPO-POD assay; format: functional, cell-based; conditions: for Activity: dose 1-5 µM, time 6.0 day; for EC50: 3T3-L1, 144 h
Outline: (§1)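 Confluent 3T3-L1 cells were treated from day 0 in cocktail (IBMX, dexamethasone, insulin) for 3 days, then re-dosed in insulin medium for 3 more days. For dose–response, concentrations were 0–10 µM (0.01, 0.1, 0.3, 1, 3, 10). On day 6, cells were lysed in 0.2% Triton X-100 and TG was measured by GPO-POD and normalized to BCA protein as % of control. EC50 was fitted from the dose–response. N = 4.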

3T3-L1 [2] = assay: Lipid lowering activity in mouse 3T3-L1 cells assessed as adipogenic cocktail-induced triglyceride levels at 1 uM incubated for 6 days by GPO-POD assay relative to control; format: functional; conditions: time 6 day; outline: as §1
3T3-L1 [3] = assay: Inhibition of mouse 3T3-L1 cells adipocyte differentiation assessed as reduction in adipogenic cocktail-induced C/EBPalpha mRNA expression after 24 hrs by RT-qPCR analysis; format: functional, cell-based; conditions: dose 0.01-1 µM
Outline: (§2)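 Confluent 3T3-L1 preadipocytes received differentiation cocktail (0.5 mM IBMX, 100 ng/mL dexamethasone, 2 µg/mL insulin) with compound (0.01–1 µM; metformin 1 mM) for 24 h. mRNA was measured by SYBR Green RT-qPCR (30 cycles), normalized to β-actin, with the differentiated control set to 1. N = 4 independent experiments.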

[4] = Aqueous solubility in PBS buffer at pH 7.4 after 24 hrs; format: physicochemical
3T3-L1 [5] = assay: Inhibition of mouse 3T3-L1 cells adipocyte differentiation assessed as reduction in adipogenic cocktail-induced C/EBPdelta mRNA expression after 24 hrs by RT-qPCR analysis; format: functional, cell-based; conditions: dose 0.01-1 µM; outline: as §2
[6] = Stability in Sprague-Dawley rat liver microsomes assessed as remaining compound […] up to 60 mins in presence of NADPH by LC-MS/MS analysis; format: ADME, Microsome; conditions: read-out: Stabilty
3T3-L1 [7] = assay: Inhibition of mouse 3T3-L1 cells adipocyte differentiation assessed as reduction in adipogenic cocktail-induced PPARgamma mRNA expression after 24 hrs by RT-qPCR analysis; format: functional, cell-based; conditions: dose 0.01-1 µM; outline: as §2
3T3-L1 [8] = assay: Cytotoxicity against mouse 3T3-L1 cells assessed as change in LDH releasing level at 5 uM after 6 days by LDH releasing assay; format: cell-based; conditions: 3t3-l1, 144 h, time 6 day
Outline: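 Differentiating 3T3-L1 cells were treated at 5 µM for 6 days. Plates were centrifuged and LDH activity in the supernatant was read at 490 nm. Release was expressed as fold = (treated − blank)/(control − blank), with untreated cells as blank and vehicle-differentiated control set to 1.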

[9] = Intrinsic clearance in Sprague-Dawley rat liver microsomes assessed as rate constant […] up to 60 mins in presence of NADPH by LC-MS/MS analysis; format: ADME, Microsome; conditions: read-out: CLH
3T3-L1 [10] = assay: Lipid lowering activity in mouse 3T3-L1 cells assessed as reduction in adipogenic cocktail-induced triglyceride levels at 1 uM incubated for 6 days by GPO-POD assay relative to control; format: functional; design: scale not given: the % may be the effect or the level left; conditions: time 6 day; outline: as §1
3T3-L1 [11] = assay: Lipid lowering activity in mouse 3T3-L1 cells assessed as reduction in adipogenic cocktail-induced triglyceride levels at 1 uM incubated for 6 days by Oil-red O staining based assay; format: functional, cell-based; conditions: time 6.0 day
Outline: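 Differentiating 3T3-L1 cells were treated at 1 µM for 6 days, then washed with PBS and fixed in 4% formaldehyde for 1 h. Cells were stained with 0.3% Oil Red O for 30 min at room temperature in the dark and imaged at ×200.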

3T3-L1 [12] = assay: Activation of AMPK pathway in adipogenic cocktail-induced mouse 3T3-L1 cells assessed as increase in phosphorylation AMPKalpha at Thr172 residue at 0.01 to 1 uM after 24 hrs by Western blot analysis; format: cell-based; conditions: filed as activator, dose 0.01-1 µM
Outline: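 Confluent 3T3-L1 pre-adipocytes exposed to adipogenic cocktail for 24 h with or without compound (0, 0.01, 0.1, 1 µM); DMSO vehicle. Lysates analysed by SDS-PAGE/Western blot for pAMPKα (Thr-172), normalized to actin, Ctrl set as 1. N = 4 independent experiments.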

[13] = Half life in Sprague-Dawley rat liver microsomes assessed as rate constant […] up to 60 mins in presence of NADPH by LC-MS/MS analysis; format: ADME, Microsome
3T3-L1 [14] = assay: Inhibition of mouse 3T3-L1 cells adipocyte differentiation assessed as reduction in adipogenic cocktail-induced C/EBPbeta mRNA expression after 24 hrs by RT-qPCR analysis; format: functional, cell-based; conditions: dose 0.01-1 µM; outline: as §2
[15] = Stability in Sprague-Dawley rat liver microsomes assessed as rate constant […] up to 60 mins in presence of NADPH by LC-MS/MS analysis; format: ADME, Microsome
3T3-L1 [16] = assay: Lipid lowering activity in mouse 3T3-L1 cells assessed as reduction in adipogenic cocktail-induced triglyceride levels at 1 to 5 uM incubated for 6 days by GPO-POD assay relative to control; format: functional; conditions: dose 1-5 µM, time 6.0 day; outline: as §1
3T3-L1 [17] = assay: Activation of AMPK pathway in mouse 3T3-L1 cells assessed as increase in number of mitochondria copy at 2 uM after 24 hrs in presence of compound C by mito-tracker staining based Confocal microscopic method
Outline: (§3)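 3T3-L1 cells grown in DMEM with 10% FBS at 37 °C and 5% CO2. After treatment, cells were stained for 30 min at 37 °C in the dark with 1 µM Mito-Tracker plus Hoechst 33342 (1:1000) and imaged by confocal microscopy (excitation 633 and 405 nm). Mitochondrial copy number was also taken as the mtDNA/nDNA ratio by PCR (cytochrome C versus 18S rRNA).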

3T3-L1 [18] = assay: Activation of AMPK pathway in mouse 3T3-L1 cells assessed as increase in number of mitochondria copy at 2 uM after 24 hrs by mito-tracker staining based Confocal microscopic method; conditions: filed as activator; outline: as §3

| Compound | Activity (3T3-L1 [1]) | Activity (3T3-L1 [16]) | other results |
| --- | --- | --- | --- |
| CN(C)CCCCNc1nc(-c2oc3ccccc3c2C=O)nc2ccccc12 | Dose-dependent effect |  |  |
| O=Cc1c(-c2nc(NCCCN3CCCC3)c3ccccc3n2)oc2ccccc12 | Dose-dependent effect |  | Activity (3T3-L1 [2]): 88.7% |
| O=Cc1c(-c2nc(NCCN3CCCC3)c3ccccc3n2)oc2ccccc12 | Dose-dependent effect |  |  |
| CN(C)CCOc1nc(-c2[nH]c3ccccc3c2C=O)nc2ccccc12 | Dose-dependent effect |  |  |
| CCN(CC)CCCCNc1nc(-c2[nH]c3ccc(OC)cc3c2C=O)nc2ccccc12 | Dose-dependent effect |  | inhibition (3T3-L1 [3]): Dose-dependent effect; solubility at 24 h [4]: 65.9 µg/mL (≈ 148 µM); inhibition (3T3-L1 [5]): Dose-dependent effect; remaining at 1 h [6]: 84%; inhibition (3T3-L1 [7]): Dose-dependent effect; Activity (3T3-L1 [8]): Non-Toxic; EC50 (3T3-L1 [1]): 920 nM; microsomal CLint [9]: 2.7 µL/min/mg; Activity (3T3-L1 [10]): >=50%; Activity (3T3-L1 [11]): Active; Activity (3T3-L1 [12]): Active; half-life [13]: 4.28 h; inhibition (3T3-L1 [14]): Dose-dependent effect; k el at 1 h [15]: 4.5e-05 s⁻¹ |
| O=Cc1c(-c2nc(NCCCCN3CCCC3)c3ccccc3n2)[nH]c2ccccc12 | Dose-dependent effect |  | inhibition (3T3-L1 [3]): Dose-dependent effect; solubility at 24 h [4]: 15.1 µg/mL (≈ 36.5 µM); inhibition (3T3-L1 [5]): Dose-dependent effect; remaining at 1 h [6]: 83.9%; inhibition (3T3-L1 [7]): Dose-dependent effect; Activity (3T3-L1 [8]): Non-Toxic; EC50 (3T3-L1 [1]): 510 nM; microsomal CLint [9]: 2.8 µL/min/mg; Activity (3T3-L1 [10]): >=50%; Activity (3T3-L1 [11]): Active; Activity (3T3-L1 [12]): Active; half-life [13]: 4.13 h; inhibition (3T3-L1 [14]): Dose-dependent effect; k el at 1 h [15]: 4.67e-05 s⁻¹ |
| CN(C)CCCOc1nc(-c2[nH]c3ccccc3c2C=O)nc2ccccc12 | Dose-dependent effect |  |  |
| Cc1c(-c2nc(OCCCN(C)C)c3ccccc3n2)oc2ccccc12 | Dose-dependent effect | Active |  |
| Cc1c(-c2nc(NCCCCN(C)C)c3ccccc3n2)[nH]c2ccccc12 | Dose-dependent effect | Active |  |
| Cc1c(-c2nc(NCCN(C)C)c3ccccc3n2)sc2ccccc12 | Dose-dependent effect | Active |  |
| Cc1c(-c2nc(NCCCN3CCCC3)c3ccccc3n2)[nH]c2ccccc12 | Dose-dependent effect | Active |  |
| CN(C)CCCCOc1nc(-c2[nH]c3ccccc3c2C=O)nc2ccccc12 | Dose-dependent effect |  |  |
| CN(C)CCCNc1nc(-c2c(C=O)c3ccccc3n2Cc2ccccc2)nc2ccccc12 | Dose-dependent effect |  | Activity (3T3-L1 [2]): 57.1% |
| Cc1c(-c2nc(NCCN(C)C)c3ccccc3n2)[nH]c2ccccc12 | Dose-dependent effect | Active |  |
| COc1ccc2[nH]c(-c3nc(NCCN4CCCC4)c4ccccc4n3)c(C=O)c2c1 | Dose-dependent effect |  | inhibition (3T3-L1 [3]): Dose-dependent effect; solubility at 24 h [4]: 56.4 µg/mL (≈ 136 µM); inhibition (3T3-L1 [5]): Dose-dependent effect; remaining at 1 h [6]: 66.6%; inhibition (3T3-L1 [7]): Dose-dependent effect; Activity (3T3-L1 [8]): Non-Toxic; EC50 (3T3-L1 [1]): 310 nM; microsomal CLint [9]: 6.6 µL/min/mg; Activity (3T3-L1 [10]): >=50%; Activity (3T3-L1 [11]): Active; Activity (3T3-L1 [12]): Active; half-life [13]: 1.75 h; inhibition (3T3-L1 [14]): Dose-dependent effect; k el at 1 h [15]: 0.00011 s⁻¹ |
| Cc1c(-c2nc(NCCCCN3CCCC3)c3ccccc3n2)sc2ccccc12 | Dose-dependent effect | Active |  |
| CN(C)CCCNc1nc(-c2c(C=O)c3ccccc3n2C)nc2ccccc12 | Dose-dependent effect |  | Activity (3T3-L1 [2]): 70.4% |
| CN(C)CCNc1nc(-c2oc3ccccc3c2C=O)nc2ccccc12 | Dose-dependent effect |  |  |
| CN(C)CCCNc1nc(-c2oc3ccccc3c2C=O)nc2ccccc12 | Dose-dependent effect |  |  |
| CCN(CC)CCNc1nc(-c2[nH]c3ccccc3c2C)nc2ccccc12 | Dose-dependent effect | Active |  |

| Compound | Activity (3T3-L1 [1]) | Activity (3T3-L1 [16]) | other results |
| --- | --- | --- | --- |
| COc1ccc2[nH]c(-c3nc(NCCCN(C)C)c4ccccc4n3)c(C=O)c2c1 | Dose-dependent effect |  |  |
| CCN(CC)CCCCNc1nc(-c2[nH]c3ccccc3c2C=O)nc2ccccc12 | Dose-dependent effect |  |  |
| Cc1c(-c2nc(NCCN3CCCC3)c3ccccc3n2)[nH]c2ccccc12 | Dose-dependent effect | Active |  |
| O=Cc1c(-c2nc(OCCN3CCCC3)c3ccccc3n2)[nH]c2ccccc12 | Dose-dependent effect |  |  |
| Cc1c(-c2nc(NCCCN(C)C)c3ccccc3n2)[nH]c2ccccc12 | Dose-dependent effect | Active |  |
| Cc1c(-c2nc(NCCN3CCCC3)c3ccccc3n2)sc2ccccc12 | Dose-dependent effect | Active |  |
| COc1ccc2[nH]c(-c3nc(NCCN(C)C)c4ccccc4n3)c(C=O)c2c1 | Dose-dependent effect |  |  |
| NC(=O)c1ncn([C@@H]2O[C@H](CO)[C@@H](O)[C@H]2O)c1N |  |  | Activity (3T3-L1 [17]): inactive; Activity (3T3-L1 [18]): Active |
| Cc1c(-c2nc(OCCN(C)C)c3ccccc3n2)oc2ccccc12 | Dose-dependent effect | Active |  |
| Cc1c(-c2nc(OCCN3CCCC3)c3ccccc3n2)oc2ccccc12 | Dose-dependent effect | Active |  |
| Cc1c(-c2nc(NCCCN(C)C)c3ccccc3n2)sc2ccccc12 | Dose-dependent effect | Active |  |
| Cc1c(-c2nc(NCCCN3CCCC3)c3ccccc3n2)sc2ccccc12 | Dose-dependent effect | Active |  |
| O=Cc1c(-c2nc(OCCCN3CCCC3)c3ccccc3n2)[nH]c2ccccc12 | Dose-dependent effect |  |  |
| CN(C)CCSc1nc(-c2[nH]c3ccccc3c2C=O)nc2ccccc12 | Dose-dependent effect |  |  |
| Cc1c(-c2nc(OCCCN3CCCC3)c3ccccc3n2)oc2ccccc12 | Dose-dependent effect | Active |  |
| O=Cc1c(-c2nc(NCCCN3CCCC3)c3ccccc3n2)[nH]c2ccccc12 | Dose-dependent effect |  | Activity (3T3-L1 [2]): 34.9% |
| CCN(CC)CCCCNc1nc(-c2[nH]c3ccccc3c2C)nc2ccccc12 | Dose-dependent effect | Active |  |
| Cc1c(-c2nc(OCCCCN(C)C)c3ccccc3n2)oc2ccccc12 | Dose-dependent effect | Active |  |
| CCN(CC)CCSc1nc(-c2[nH]c3ccccc3c2C=O)nc2ccccc12 | Dose-dependent effect |  |  |
| COc1ccc2[nH]c(-c3nc(NCCCN4CCCC4)c4ccccc4n3)c(C=O)c2c1 | Dose-dependent effect |  |  |
